The results in this text go back to ChEMBL document CHEMBL3108731, “A development of chimeric VEGFR2 TK inhibitor based on two ligand conformers from PDB: 1Y6A complex--medicinal chemistry consequences of a TKs analysis” (Eur J Med Chem, 2014).

The source made the active and inactive calls. The calls are words filed in the database; no cut-off is given here.

The species named for series [1] is Danio rerio. Put plainly: Antiangiogenic activity in zebrafish embryo at 5 uM up to 24 hrs by GFP assay. Type of series: functional. The procedure, abridged: (§1)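 Embryos of transgenic Zebrafish line TG(fli1:EGFP)y1 were used; a fli-1 promoter drives GFP expression in the endothelium. Embryos were incubated with different compound concentrations, and angiogenesis was assessed by live fluorescence imaging. Data are the percentage of treated embryos showing inhibited angiogenesis.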

The species named for series [2] is Danio rerio. Put plainly: Antiangiogenic activity in zebrafish embryo at 20 uM up to 24 hrs by GFP assay. Type of series: functional. Summed up:
as §1

Series [3] is filed under the species Danio rerio. Put plainly: Toxicity in zebrafish embryo up to 24 hrs by GFP assay. Type of series: organism-based. The following applies: in vivo.
The species entered for series [4] is Danio rerio. Put plainly: Antiangiogenic activity in zebrafish embryo at 10 uM up to 24 hrs by GFP assay. Type of series: functional. Summed up:
as §1

The species entered for series [5] is Danio rerio. Put plainly: Antiangiogenic activity in zebrafish embryo up to 24 hrs by GFP assay. Type of series: functional, organism-based. The procedure, abridged: as §1
The species named for series [6] is Danio rerio. Nature of the series: Antiangiogenic activity in zebrafish embryo assessed as inhibition of intersegmental blood vessel growth at 10 uM up to 24 hrs by GFP assay. Type of series: functional, organism-based. The procedure, abridged: as §1
Series [7] deals with BAEC. Put plainly: Antiangiogenic activity in BAEC assessed as inhibition of capillary tube formation after 7 hrs by matrigel assay. Type of series: functional. To be noted: Bos taurus. The procedure, abridged: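 BAE cells (5×10^4 per well) in DMEM were seeded on Matrigel (about 10.5 mg/mL) that had polymerized at 37 °C for at least 30 min. Cells were given compound at several amounts and kept at 37 °C, 5% CO2 for 7 h. Cord/tube formation was viewed at 200×. Each concentration was run in duplicate and scored by two independent observers.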

Series [8] deals with BAEC. Put plainly: Antiangiogenic activity in BAEC assessed as inhibition of cell migration to extracellular matrix at 1 uM after 7 hrs by wound-healing assay. To be noted: Bos taurus. Type of series: functional. The procedure, abridged:
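Confluent BAEC monolayers were wounded with a pipette tip to give one 1 mm-wide acellular lane. After washing, cells received complete medium without or with compound. The same fields were photographed at 0 and 7 h. Regrowth into the cell-free area was expressed as % recovered area, mean ± SD, n = 3.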

Series [9] has as its system U2OS. Nature of the series: Antiproliferative activity against human U2OS cells after 3 days by MTT assay. The following applies: 72 h. In kind it is functional, cell-based. Summed up:
(§2)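 MTT dye-reduction assay: 3×10^3 BAE or 2×10^3 tumour cells in their own growth media were given serial dilutions of compound for 3 days at 37 °C, 5% CO2. MTT (5 mg/ml stock in PBS) was added for 4 h, and formazan was dissolved in 0.04 N HCl/2-propanol and read at 550 nm. IC50 is the concentration giving 50% survival; values are mean ± S.D. of at least three experiments in triplicate.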

The test system of series [10] is BAEC. Nature of the series: Induction of apoptosis in BAEC assessed as chromatin condensation at 0.5 to 1 uM after 14 hrs by Hoechst staining. To be noted: Bos taurus. In kind it is functional. The procedure, abridged: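 Subconfluent BAE cells on chamber slides were treated for 14 h with the indicated concentrations in complete medium. Cells were then PBS-washed, formalin-fixed and stained with Hoechst for 2 min. Nuclear morphology (chromatin condensation) was examined by fluorescence microscopy.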

For series [11], the system named is HL-60. Put plainly: Antiproliferative activity against human HL60 cells after 3 days by MTT assay. In kind it is functional, cell-based. The following applies: HL-60, 72 h. The procedure, abridged:
as §2

Series [12] in a line: Antiproliferative activity against human HT1080 cells after 3 days by MTT assay. To be noted: HT-1080, 72 h. In kind it is functional, cell-based. The procedure, abridged:
as §2

In series [13] the test system is HT-29. Nature of the series: Antiproliferative activity against human HT-29 cells after 3 days by MTT assay. In kind it is functional, cell-based. The following applies: HT-29, 72 h. Summed up: as §2
The subject of series [14] is MDA-MB-231. Nature of the series: Antiproliferative activity against human MDA-MB-231 cells after 3 days by MTT assay. In kind it is functional, cell-based. The following applies: MDA-MB-231, 72 h. Summed up: as §2
Series [15] is described as follows: Antiproliferative activity against BAEC after 3 days by MTT assay. Type of series: functional. The following applies: Bos taurus, 72 h. The procedure, abridged:
as §2

The target of series [16] is Vascular endothelial growth factor receptor 2 (Homo sapiens, UniProt P35968). Nature of the series: Inhibition of GST-tagged recombinant human VEGFR2 expressed in Sf9 cells by radiometric assay. Type of series: cell-based.
Sequence of Vascular endothelial growth factor receptor 2 (P35968 whole entry): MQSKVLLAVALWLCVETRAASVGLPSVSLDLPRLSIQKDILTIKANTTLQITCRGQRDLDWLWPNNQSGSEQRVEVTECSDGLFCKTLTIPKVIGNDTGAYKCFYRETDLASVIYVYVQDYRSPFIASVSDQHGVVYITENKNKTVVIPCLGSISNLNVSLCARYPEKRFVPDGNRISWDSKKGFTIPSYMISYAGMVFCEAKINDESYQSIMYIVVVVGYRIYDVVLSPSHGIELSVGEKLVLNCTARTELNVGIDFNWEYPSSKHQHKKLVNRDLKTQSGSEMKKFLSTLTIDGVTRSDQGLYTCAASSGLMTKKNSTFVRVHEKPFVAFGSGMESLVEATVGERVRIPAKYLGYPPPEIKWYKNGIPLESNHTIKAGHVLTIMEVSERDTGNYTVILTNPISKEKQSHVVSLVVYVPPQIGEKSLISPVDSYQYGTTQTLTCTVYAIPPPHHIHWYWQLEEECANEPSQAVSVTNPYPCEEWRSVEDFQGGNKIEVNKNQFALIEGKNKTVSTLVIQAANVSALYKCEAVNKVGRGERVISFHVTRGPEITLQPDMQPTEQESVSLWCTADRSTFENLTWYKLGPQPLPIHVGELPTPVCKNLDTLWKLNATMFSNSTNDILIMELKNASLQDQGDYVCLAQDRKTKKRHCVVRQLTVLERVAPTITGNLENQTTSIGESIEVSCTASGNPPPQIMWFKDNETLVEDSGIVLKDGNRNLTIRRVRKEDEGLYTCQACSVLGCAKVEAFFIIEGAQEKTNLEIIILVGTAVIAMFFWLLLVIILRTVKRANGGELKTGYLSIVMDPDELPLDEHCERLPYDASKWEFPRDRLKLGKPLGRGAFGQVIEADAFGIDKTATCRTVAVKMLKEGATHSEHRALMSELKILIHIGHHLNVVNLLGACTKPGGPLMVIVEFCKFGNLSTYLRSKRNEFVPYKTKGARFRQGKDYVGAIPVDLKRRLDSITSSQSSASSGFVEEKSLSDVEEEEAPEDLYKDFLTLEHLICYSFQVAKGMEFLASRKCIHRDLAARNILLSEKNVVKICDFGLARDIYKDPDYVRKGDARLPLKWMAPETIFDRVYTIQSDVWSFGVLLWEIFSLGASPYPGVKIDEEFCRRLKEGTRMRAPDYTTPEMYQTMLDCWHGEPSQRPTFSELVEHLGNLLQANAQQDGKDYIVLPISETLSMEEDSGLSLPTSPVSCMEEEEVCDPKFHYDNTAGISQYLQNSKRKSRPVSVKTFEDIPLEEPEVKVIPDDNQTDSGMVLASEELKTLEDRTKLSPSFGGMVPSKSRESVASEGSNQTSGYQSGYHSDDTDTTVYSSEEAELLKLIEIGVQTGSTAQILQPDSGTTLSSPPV

On to `CCS(=O)(=O)c1ccc(OC)c(Nc2ncc(-c3cc(-c4ccccn4)cc(-c4ccccn4)c3)o2)c1`, for which the “inhibition (INH)” value in series [1] is listed as 7%; in [2] it was 87%; in [4], 53%. The Activity result in series [3] is “Non-toxic”. Also, the inhibition result in series [5] and in series [7] was “Dose-dependent effect” each time. The inhibition result in series [6] and in series [8] was “Active” throughout. Moreover, the IC50 in series [9] is 2030 nM; in series [11] it was 17800 nM; in series [12], 2430 nM; in [13], 15200 nM; in series [14], 3990 nM; in series [15], 370 nM. Also, the IC50 in [16] was found to be 15.1 nM. Besides, in series [10], the result was Active.

As for `CCS(=O)(=O)c1ccc(OC)c(Nc2ncc(-c3cc(Br)cc(-c4ccccn4)c3)o2)c1`, in [16], the half-inhibitory concentration (IC50) is 202 nM.

For `CCS(=O)(=O)c1ccc(OC)c(Nc2ncc(-c3cc(-c4cccnc4)cc(-c4ccccn4)c3)o2)c1`, the IC50 in series [16] was 51.2 nM.

With `CCS(=O)(=O)c1ccc(OC)c(Nc2ncc(-c3cc(-c4cccnc4)cc(-c4cccnc4)c3)o2)c1`, in series [16], the half-maximal inhibitory concentration (IC50) was 170 nM.
